Test system: U2OS
Assay: Multiplex assay against U2OS
Type: toxicity, cell-based
Details: human
Summary of the method: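 Per cents of healthy-nucleus cells form the tubulin, mitochondrial-mass and membrane-permeability phenotype values. Live cells were stained at seeding with Hoechst33342, BioTracker Green Microtubule Cytoskeleton Dye, MitoTracker Red and Annexin V Alexa Fluor 680. After compound addition they were imaged on a CQ1 microscope at 37°C and 5% CO2, and CellPathfinder machine-learning gating split them into Hoechst high-intensity objects or normal cells, normal cells into healthy, pyknosed or fragmented nuclei, and pyknosed cells into mitotic or apoptotic.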

[1] = 12 h, 1 µM, compound concentration 1 uM, replicate 1
[2] = 12 h, 1 µM, compound concentration 1 uM, replicate 2
[3] = 12 h, 10 µM, compound concentration 10 uM, replicate 1
[4] = 12 h, 10 µM, compound concentration 10 uM, replicate 2
[5] = 24 h, 1 µM, compound concentration 1 uM, replicate 1
[6] = 24 h, 1 µM, compound concentration 1 uM, replicate 2
[7] = 24 h, 10 µM, compound concentration 10 uM, replicate 1
[8] = 24 h, 10 µM, compound concentration 10 uM, replicate 2
[9] = 48 h, 1 µM, compound concentration 1 uM, replicate 1
[10] = 48 h, 1 µM, compound concentration 1 uM, replicate 2
[11] = 48 h, 10 µM, compound concentration 10 uM, replicate 1
[12] = 48 h, 10 µM, compound concentration 10 uM, replicate 2

SMILES: Cl.N#Cc1ccc2[nH]cc(CCCCN3CCN(c4ccc5oc(C(N)=O)cc5c4)CC3)c2c1 [VILAZODONE HYDROCHLORIDE]
- Population Apoptotic (%) [1]: 42%
- Population Fragmented Nuclei (%) [1]: 17%
- Population Healthy Nuclei (%) [1]: 65%
- Population Hoechst High Intensity Objects (%) [1]: 9%
- Population Membrane Permeable-Phenotype (%) [1]: 4%
- Population Mitochondria Different-Phenotype (%) [1]: 28%
- Population Mitotic Cells (%) [1]: 57%
- Population Normal (%) [1]: 90%
- Population Pyknosed Nuclei (%) [1]: 17%
- Population Tubulin-Different-Phenotype (%) [1]: 29%
- Total Cell Count [1]: 129
- Population Apoptotic (%) [2]: 27%
- Population Fragmented Nuclei (%) [2]: 14%
- Population Healthy Nuclei (%) [2]: 70%
- Population Hoechst High Intensity Objects (%) [2]: 2%
- Population Membrane Permeable-Phenotype (%) [2]: 6%
- Population Mitochondria Different-Phenotype (%) [2]: 30%
- Population Mitotic Cells (%) [2]: 72%
- Population Normal (%) [2]: 97%
- Population Pyknosed Nuclei (%) [2]: 15%
- Population Tubulin-Different-Phenotype (%) [2]: 18%
- Total Cell Count [2]: 50
- Population Apoptotic (%) [3]: 39%
- Population Fragmented Nuclei (%) [3]: 29%
- Population Healthy Nuclei (%) [3]: 12%
- Population Hoechst High Intensity Objects (%) [3]: 18%
- Population Membrane Permeable-Phenotype (%) [3]: 42%
- Population Mitochondria Different-Phenotype (%) [3]: 89%
- Population Mitotic Cells (%) [3]: 60%
- Population Normal (%) [3]: 81%
- Population Pyknosed Nuclei (%) [3]: 58%
- Population Tubulin-Different-Phenotype (%) [3]: 100%
- Total Cell Count [3]: 120
- Population Apoptotic (%) [4]: 67%
- Population Fragmented Nuclei (%) [4]: 20%
- Population Healthy Nuclei (%) [4]: 14%
- Population Hoechst High Intensity Objects (%) [4]: 10%
- Population Membrane Permeable-Phenotype (%) [4]: 38%
- Population Mitochondria Different-Phenotype (%) [4]: 46%
- Population Mitotic Cells (%) [4]: 32%
- Population Normal (%) [4]: 89%
- Population Pyknosed Nuclei (%) [4]: 64%
- Population Tubulin-Different-Phenotype (%) [4]: 92%
- Total Cell Count [4]: 72
- Population Apoptotic (%) [5]: 56%
- Population Fragmented Nuclei (%) [5]: 16%
- Population Healthy Nuclei (%) [5]: 71%
- Population Hoechst High Intensity Objects (%) [5]: 7%
- Population Membrane Permeable-Phenotype (%) [5]: 2%
- Population Mitochondria Different-Phenotype (%) [5]: 26%
- Population Mitotic Cells (%) [5]: 43%
- Population Normal (%) [5]: 92%
- Population Pyknosed Nuclei (%) [5]: 12%
- Population Tubulin-Different-Phenotype (%) [5]: 21%
- Total Cell Count [5]: 120
- Population Apoptotic (%) [6]: 60%
- Population Fragmented Nuclei (%) [6]: 15%
- Population Healthy Nuclei (%) [6]: 78%
- Population Hoechst High Intensity Objects (%) [6]: 1%
- Population Membrane Permeable-Phenotype (%) [6]: 3%
- Population Mitochondria Different-Phenotype (%) [6]: 19%
- Population Mitotic Cells (%) [6]: 40%
- Population Normal (%) [6]: 98%
- Population Pyknosed Nuclei (%) [6]: 6%
- Population Tubulin-Different-Phenotype (%) [6]: 18%
- Total Cell Count [6]: 54
- Population Apoptotic (%) [7]: 61%
- Population Fragmented Nuclei (%) [7]: 26%
- Population Membrane Permeable-Phenotype (%) [7]: 53%
- Population Mitochondria Different-Phenotype (%) [7]: 86%
- Population Mitotic Cells (%) [7]: 38%
- Population Pyknosed Nuclei (%) [7]: 64%
- Population Tubulin-Different-Phenotype (%) [7]: 93%
- Total Cell Count [7]: 135
- Population Apoptotic (%) [8]: 75%
- Population Fragmented Nuclei (%) [8]: 31%
- Population Healthy Nuclei (%) [8]: 9%
- Population Hoechst High Intensity Objects (%) [8]: 18%
- Population Membrane Permeable-Phenotype (%) [8]: 30%
- Population Mitochondria Different-Phenotype (%) [8]: 90%
- Population Mitotic Cells (%) [8]: 24%
- Population Normal (%) [8]: 81%
- Population Pyknosed Nuclei (%) [8]: 59%
- Population Tubulin-Different-Phenotype (%) [8]: 90%
- Total Cell Count [8]: 79
- Population Apoptotic (%) [9]: 38%
- Population Fragmented Nuclei (%) [9]: 10%
- Population Healthy Nuclei (%) [9]: 76%
- Population Hoechst High Intensity Objects (%) [9]: 6%
- Population Membrane Permeable-Phenotype (%) [9]: 8%
- Population Mitochondria Different-Phenotype (%) [9]: 10%
- Population Mitotic Cells (%) [9]: 61%
- Population Normal (%) [9]: 93%
- Population Pyknosed Nuclei (%) [9]: 12%
- Population Tubulin-Different-Phenotype (%) [9]: 16%
- Total Cell Count [9]: 121
- Population Apoptotic (%) [10]: 40%
- Population Fragmented Nuclei (%) [10]: 12%
- Population Healthy Nuclei (%) [10]: 82%
- Population Hoechst High Intensity Objects (%) [10]: 2%
- Population Membrane Permeable-Phenotype (%) [10]: 9%
- Population Mitochondria Different-Phenotype (%) [10]: 9%
- Population Mitotic Cells (%) [10]: 60%
- Population Normal (%) [10]: 97%
- Population Pyknosed Nuclei (%) [10]: 4%
- Population Tubulin-Different-Phenotype (%) [10]: 11%
- Total Cell Count [10]: 49
- Population Apoptotic (%) [11]: 91%
- Population Fragmented Nuclei (%) [11]: 35%
- Population Healthy Nuclei (%) [11]: 7%
- Population Hoechst High Intensity Objects (%) [11]: 21%
- Population Membrane Permeable-Phenotype (%) [11]: 87%
- Population Mitochondria Different-Phenotype (%) [11]: 100%
- Population Mitotic Cells (%) [11]: 8%
- Population Normal (%) [11]: 78%
- Population Pyknosed Nuclei (%) [11]: 56%
- Population Tubulin-Different-Phenotype (%) [11]: 100%
- Total Cell Count [11]: 174
- Population Apoptotic (%) [12]: 89%
- Population Fragmented Nuclei (%) [12]: 25%
- Population Healthy Nuclei (%) [12]: 5%
- Population Hoechst High Intensity Objects (%) [12]: 25%
- Population Membrane Permeable-Phenotype (%) [12]: 75%
- Population Mitotic Cells (%) [12]: 10%
- Population Normal (%) [12]: 74%
- Population Pyknosed Nuclei (%) [12]: 68%
- Total Cell Count [12]: 120

SMILES: C=CC(=O)Nc1cccc(C(=O)Nc2ccc(Nc3cc(-c4[nH]c(SC)nc4C)ccn3)cc2)c1
- Population Apoptotic (%) [1]: 52%
- Population Fragmented Nuclei (%) [1]: 9%
- Population Healthy Nuclei (%) [1]: 78%
- Population Hoechst High Intensity Objects (%) [1]: 8%
- Population Membrane Permeable-Phenotype (%) [1]: 4%
- Population Mitochondria Different-Phenotype (%) [1]: 8%
- Population Mitotic Cells (%) [1]: 47%
- Population Normal (%) [1]: 91%
- Population Pyknosed Nuclei (%) [1]: 12%
- Population Tubulin-Different-Phenotype (%) [1]: 11%
- Total Cell Count [1]: 259
- Population Apoptotic (%) [2]: 0%
- Population Fragmented Nuclei (%) [2]: 2%
- Population Healthy Nuclei (%) [2]: 94%
- Population Hoechst High Intensity Objects (%) [2]: 14%
- Population Membrane Permeable-Phenotype (%) [2]: 0%
- Population Mitochondria Different-Phenotype (%) [2]: 7%
- Population Mitotic Cells (%) [2]: 100%
- Population Normal (%) [2]: 85%
- Population Pyknosed Nuclei (%) [2]: 2%
- Population Tubulin-Different-Phenotype (%) [2]: 23%
- Total Cell Count [2]: 112
- Population Fragmented Nuclei (%) [3]: 7%
- Population Healthy Nuclei (%) [3]: 77%
- Population Hoechst High Intensity Objects (%) [3]: 6%
- Population Membrane Permeable-Phenotype (%) [3]: 3%
- Population Mitochondria Different-Phenotype (%) [3]: 8%
- Population Mitotic Cells (%) [3]: 59%
- Population Normal (%) [3]: 93%
- Population Pyknosed Nuclei (%) [3]: 14%
- Population Tubulin-Different-Phenotype (%) [3]: 9%
- Total Cell Count [3]: 171
- Population Apoptotic (%) [4]: 40%
- Population Fragmented Nuclei (%) [4]: 6%
- Population Healthy Nuclei (%) [4]: 83%
- Population Hoechst High Intensity Objects (%) [4]: 18%
- Population Membrane Permeable-Phenotype (%) [4]: 7%
- Population Mitochondria Different-Phenotype (%) [4]: 12%
- Population Mitotic Cells (%) [4]: 60%
- Population Normal (%) [4]: 81%
- Population Pyknosed Nuclei (%) [4]: 10%
- Population Tubulin-Different-Phenotype (%) [4]: 12%
- Total Cell Count [4]: 78
- Population Apoptotic (%) [5]: 40%
- Population Fragmented Nuclei (%) [5]: 13%
- Population Healthy Nuclei (%) [5]: 76%
- Population Hoechst High Intensity Objects (%) [5]: 4%
- Population Membrane Permeable-Phenotype (%) [5]: 5%
- Population Mitochondria Different-Phenotype (%) [5]: 5%
- Population Mitotic Cells (%) [5]: 60%
- Population Normal (%) [5]: 95%
- Population Pyknosed Nuclei (%) [5]: 10%
- Population Tubulin-Different-Phenotype (%) [5]: 18%
- Total Cell Count [5]: 278
- Population Apoptotic (%) [6]: 37%
- Population Fragmented Nuclei (%) [6]: 3%
- Population Healthy Nuclei (%) [6]: 87%
- Population Membrane Permeable-Phenotype (%) [6]: 2%
- Population Mitochondria Different-Phenotype (%) [6]: 10%
- Population Mitotic Cells (%) [6]: 62%
- Population Pyknosed Nuclei (%) [6]: 8%
- Population Tubulin-Different-Phenotype (%) [6]: 25%
- Total Cell Count [6]: 122
- Population Apoptotic (%) [7]: 52%
- Population Fragmented Nuclei (%) [7]: 7%
- Population Healthy Nuclei (%) [7]: 83%
- Population Hoechst High Intensity Objects (%) [7]: 5%
- Population Membrane Permeable-Phenotype (%) [7]: 5%
- Population Mitochondria Different-Phenotype (%) [7]: 6%
- Population Mitotic Cells (%) [7]: 47%
- Population Normal (%) [7]: 94%
- Population Pyknosed Nuclei (%) [7]: 8%
- Population Tubulin-Different-Phenotype (%) [7]: 6%
- Total Cell Count [7]: 208
- Population Apoptotic (%) [8]: 40%
- Population Fragmented Nuclei (%) [8]: 5%
- Population Healthy Nuclei (%) [8]: 85%
- Population Hoechst High Intensity Objects (%) [8]: 11%
- Population Membrane Permeable-Phenotype (%) [8]: 8%
- Population Mitochondria Different-Phenotype (%) [8]: 14%
- Population Mitotic Cells (%) [8]: 60%
- Population Normal (%) [8]: 88%
- Population Pyknosed Nuclei (%) [8]: 9%
- Population Tubulin-Different-Phenotype (%) [8]: 12%
- Total Cell Count [8]: 95
- Population Apoptotic (%) [9]: 37%
- Population Fragmented Nuclei (%) [9]: 5%
- Population Healthy Nuclei (%) [9]: 86%
- Population Hoechst High Intensity Objects (%) [9]: 3%
- Population Membrane Permeable-Phenotype (%) [9]: 4%
- Population Mitochondria Different-Phenotype (%) [9]: 10%
- Population Mitotic Cells (%) [9]: 62%
- Population Normal (%) [9]: 96%
- Population Pyknosed Nuclei (%) [9]: 7%
- Population Tubulin-Different-Phenotype (%) [9]: 17%
- Total Cell Count [9]: 291
- Population Apoptotic (%) [10]: 18%
- Population Fragmented Nuclei (%) [10]: 6%
- Population Healthy Nuclei (%) [10]: 85%
- Population Hoechst High Intensity Objects (%) [10]: 4%
- Population Membrane Permeable-Phenotype (%) [10]: 6%
- Population Mitochondria Different-Phenotype (%) [10]: 13%
- Population Mitotic Cells (%) [10]: 81%
- Population Normal (%) [10]: 95%
- Population Pyknosed Nuclei (%) [10]: 8%
- Population Tubulin-Different-Phenotype (%) [10]: 28%
- Total Cell Count [10]: 117
- Population Apoptotic (%) [11]: 31%
- Population Fragmented Nuclei (%) [11]: 7%
- Population Healthy Nuclei (%) [11]: 84%
- Population Hoechst High Intensity Objects (%) [11]: 3%
- Population Membrane Permeable-Phenotype (%) [11]: 2%
- Population Mitochondria Different-Phenotype (%) [11]: 9%
- Population Mitotic Cells (%) [11]: 68%
- Population Normal (%) [11]: 96%
- Population Pyknosed Nuclei (%) [11]: 8%
- Total Cell Count [11]: 316
- Population Apoptotic (%) [12]: 11%
- Population Fragmented Nuclei (%) [12]: 9%
- Population Healthy Nuclei (%) [12]: 80%
- Population Hoechst High Intensity Objects (%) [12]: 9%
- Population Membrane Permeable-Phenotype (%) [12]: 4%
- Population Mitochondria Different-Phenotype (%) [12]: 17%
- Population Mitotic Cells (%) [12]: 88%
- Population Normal (%) [12]: 90%
- Population Pyknosed Nuclei (%) [12]: 10%
- Population Tubulin-Different-Phenotype (%) [12]: 10%
- Total Cell Count [12]: 133

From ChEMBL document CHEMBL4689842, “EUbOPEN Chemogenomics Library wave 1” (2021)
